# From ChEMBL document CHEMBL1932971, “Synthesis of uriedo and thiouriedo derivatives of peptide conjugated heterocycles - A new class of promising antimicrobials” (2012)
# Peptide text beside a SMILES is read from it. * marks the point of attachment. Piperazinyl(4-(2,3-Cl2Ph)) = Clc1cccc(N2CCN(*)CC2)c1Cl; Thiocarbamoyl(N-4-ClPh) = S=C(Nc1ccc(Cl)cc1)*; Thiocarbamoyl(4-MeOPh) = COc1ccc(NC(=S)*)cc1; X1 = Fc1ccc2c(C3CCN(*)CC3)noc2c1; OcHex = C1CCC(O*)CC1
# Experiments:
# Format in all cases: functional
# Escherichia coli = assay: Antibacterial activity against Escherichia coli at 30 ug/ml after 24 hrs by agar well diffusion method; details: read-out: DIZ
# Method in brief: (§1)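 Agar well diffusion. Inocula were grown in nutrient broth at 37 °C for 24 h, then subcultured in nutrient broth at room temperature. Compounds were made as a 1 mg/mL DMSO stock and diluted to 30 µg/mL final. Nutrient agar plates were spread-inoculated and 6 mm wells each got 0.1 mL. Controls were amoxicillin (reference) and DMSO (negative). Incubation was 24 h at 37 °C. Inhibition zone was measured in mm as the mean of three determinations.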
# Xanthomonas oryzae = assay: Antibacterial activity against Xanthomonas oryzae at 30 ug/ml after 24 hrs by agar well diffusion method; details: read-out: DIZ
# Klebsiella pneumoniae = assay: Antibacterial activity against Klebsiella pneumoniae at 30 ug/ml after 24 hrs by agar well diffusion method; details: read-out: DIZ; method in brief: as §1
# Staphylococcus aureus = assay: Antibacterial activity against coagulase-positive Staphylococcus aureus at 30 ug/ml after 24 hrs by agar well diffusion method; details: read-out: DIZ; method in brief: as §1
# Aspergillus niger [1] = assay: Antifungal activity against Aspergillus niger at 30 ug/ml after 72 hrs by agar well diffusion method; details: read-out: DIZ
# Method in brief: (§2)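 Fungal well diffusion. Inocula were subcultured in nutrient broth for one day, then spread on solidified medium. Compounds were made as a 1 mg/mL DMSO stock and diluted to 30 µg/mL final. Each 6 mm well got 0.1 mL. Controls were bavistin (reference) and DMSO (negative). Plates stood for 3 days at room temperature. Inhibition zone was measured in mm as the mean of three determinations.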
# Aspergillus flavus [2] = assay: Antifungal activity against Aspergillus flavus at 30 ug/ml after 72 hrs by agar well diffusion method; details: read-out: DIZ; method in brief: as §2
# Fusarium oxysporum [3] = assay: Antifungal activity against Fusarium oxysporum at 30 ug/ml after 72 hrs by agar well diffusion method; details: read-out: DIZ; method in brief: as §2
# Aspergillus niger [4] = assay: Antifungal activity against Aspergillus niger after 72 hrs by microdilution method
# Aspergillus flavus [5] = assay: Antifungal activity against Aspergillus flavus after 72 hrs by microdilution method
# Fusarium oxysporum [6] = assay: Antifungal activity against Fusarium oxysporum after 72 hrs by microdilution method
# Aspergillus niger [7] = assay: Ratio of bavistin MIC to compound MIC for Aspergillus niger after 72 hrs by microdilution method
# Aspergillus flavus [8] = assay: Ratio of bavistin MIC to compound MIC for Aspergillus flavus after 72 hrs by microdilution method
# Fusarium oxysporum [9] = assay: Ratio of bavistin MIC to compound MIC for Fusarium oxysporum after 72 hrs by microdilution method
Compound,zone of inhibition at 30 µg/mL (Escherichia coli),zone of inhibition at 30 µg/mL (Xanthomonas oryzae),zone of inhibition at 30 µg/mL (Klebsiella pneumoniae),zone of inhibition at 30 µg/mL (Staphylococcus aureus),zone of inhibition at 30 µg/mL (Aspergillus niger [1]),zone of inhibition at 30 µg/mL (Aspergillus flavus [2]),zone of inhibition at 30 µg/mL (Fusarium oxysporum [3]),MIC (Aspergillus niger [4]),MIC (Aspergillus flavus [5]),MIC (Fusarium oxysporum [6]),Ratio (Aspergillus niger [7]),Ratio (Aspergillus flavus [8]),Ratio (Fusarium oxysporum [9])
COc1ccc(NC(=S)NCC(=O)N[C@@H](CCC(=O)OC2CCCCC2)C(=O)NCC(=O)N[C@@H](Cc2ccccc2)C(=O)N2CCC[C@H]2C(=O)NCC(=O)N[C@H](C(=O)NCC(=O)N[C@H](C(=O)N2CCC[C@H]2C(=O)NCC(=O)N[C@H](C(=O)NCC(=O)N[C@H](C(=O)N2CCC[C@H]2C(=O)NCC(=O)N[C@H](C(=O)NCC(=O)N[C@H](C(=O)N2CCC[C@H]2C(=O)NCC(=O)N[C@@H](Cc2ccccc2)C(=O)NCC(=O)N[C@@H](Cc2ccccc2)C(=O)N2CCC[C@H]2C(=O)NCC(=O)N[C@@H](Cc2ccccc2)C(=O)NCC(=O)N[C@@H](Cc2ccccc2)C(=O)N2CCC[C@H]2C(=O)N2CCC(c3noc4cc(F)ccc34)CC2)C(C)C)C(C)C)C(C)C)C(C)C)C(C)C)C(C)C)cc1 ({Thiocarbamoyl(4-MeOPh)}-GE(OcHex)GFPGVGVPGVGVPGVGVPGFGFPGFGFP-X1),17 mm,14 mm,16 mm,15 mm,43 mm,38 mm,39 mm,2 µg/mL,2 µg/mL,2 µg/mL,10,10,10
"CC(C)[C@H](NC(=O)CNC(=O)[C@@H]1CCCN1C(=O)[C@H](Cc1ccccc1)NC(=O)CNC(=O)[C@H](CCC(=O)OC1CCCCC1)NC(=O)CNC(=S)Nc1ccc(Cl)cc1)C(=O)NCC(=O)N[C@H](C(=O)N1CCC[C@H]1C(=O)NCC(=O)N[C@H](C(=O)NCC(=O)N[C@@H](Cc1ccccc1)C(=O)N1CCC[C@H]1C(=O)NCC(=O)N[C@@H](Cc1ccccc1)C(=O)NCC(=O)N[C@@H](Cc1ccccc1)C(=O)N1CCC[C@H]1C(=O)NCC(=O)N[C@H](C(=O)NCC(=O)N[C@H](C(=O)N1CCC[C@H]1C(=O)NCC(=O)N[C@H](C(=O)NCC(=O)N[C@@H](Cc1ccccc1)C(=O)N1CCC[C@H]1C(=O)N1CCN(c2cccc(Cl)c2Cl)CC1)C(C)C)C(C)C)C(C)C)C(C)C)C(C)C ({Thiocarbamoyl(N-4-ClPh)}-GE(OcHex)GFPGVGVPGVGFPGFGFPGVGVPGVGFP-{Piperazinyl(4-(2,3-Cl2Ph))})",19 mm,16 mm,18 mm,16 mm,44 mm,39 mm,40 mm,2.5 µg/mL,2.5 µg/mL,3 µg/mL,10,10,10
CC(C)[C@H](NC(=O)CNC(=O)[C@@H]1CCCN1C(=O)[C@H](Cc1ccccc1)NC(=O)CNC(=O)[C@H](CCC(=O)OC1CCCCC1)NC(=O)CNC(=S)Nc1ccc(Cl)cc1)C(=O)NCC(=O)N[C@H](C(=O)N1CCC[C@H]1C(=O)NCC(=O)N[C@H](C(=O)NCC(=O)N[C@H](C(=O)N1CCC[C@H]1C(=O)NCC(=O)N[C@H](C(=O)NCC(=O)N[C@H](C(=O)N1CCC[C@H]1C(=O)NCC(=O)N[C@@H](Cc1ccccc1)C(=O)NCC(=O)N[C@@H](Cc1ccccc1)C(=O)N1CCC[C@H]1C(=O)NCC(=O)N[C@@H](Cc1ccccc1)C(=O)NCC(=O)N[C@@H](Cc1ccccc1)C(=O)N1CCC[C@H]1C(=O)N1CCC(c2noc3cc(F)ccc23)CC1)C(C)C)C(C)C)C(C)C)C(C)C)C(C)C ({Thiocarbamoyl(N-4-ClPh)}-GE(OcHex)GFPGVGVPGVGVPGVGVPGFGFPGFGFP-X1),21 mm,17 mm,19 mm,17 mm,45 mm,40 mm,41 mm,1.75 µg/mL,1.75 µg/mL,2.5 µg/mL,10,10,10
